This is an account of results in ChEMBL document CHEMBL1157718, “Characterization of non-lipid autotaxin inhibitors” (Bioorg Med Chem, 2010).

Experiment [1] concerns the target T1, Glycerophosphocholine cholinephosphodiesterase ENPP6 (Homo sapiens) (UniProt Q6UWR7).
T1 sequence (whole entry): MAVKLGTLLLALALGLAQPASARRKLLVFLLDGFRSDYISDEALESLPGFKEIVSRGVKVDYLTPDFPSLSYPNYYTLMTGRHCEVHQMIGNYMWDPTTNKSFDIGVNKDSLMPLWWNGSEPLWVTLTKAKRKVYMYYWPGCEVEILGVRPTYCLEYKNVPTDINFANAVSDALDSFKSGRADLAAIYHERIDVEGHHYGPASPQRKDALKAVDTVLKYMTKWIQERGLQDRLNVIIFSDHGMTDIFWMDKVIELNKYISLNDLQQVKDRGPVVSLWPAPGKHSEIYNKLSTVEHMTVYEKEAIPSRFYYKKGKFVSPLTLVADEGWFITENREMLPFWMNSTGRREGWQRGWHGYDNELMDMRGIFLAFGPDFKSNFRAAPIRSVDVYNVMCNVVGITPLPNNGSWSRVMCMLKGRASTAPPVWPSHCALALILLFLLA
Kind of experiment: Inhibition of NPP6 expressed in human HEK293 cells at 10 uM. In kind it is cell-based. In short, it runs like this: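 Enzyme was soluble NPP6 in unconcentrated serum-free conditioned medium from transiently transfected HEK293 cells (48 h), making up one-third of the assay volume. Substrate was pNPPC at […] in 100 mM Tris-HCl pH 9.0, 500 mM NaCl, 0.05% Triton X-100, with inhibitor at 10 µM. A405 was read every 2 min and reported at 1 h, blank-subtracted and normalized to vehicle. Mean ± SD of ≥3 wells.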

Experiment [2] deals with T2, Ectonucleotide pyrophosphatase/phosphodiesterase family member 7 (Homo sapiens) (UniProt Q6UWV6).
T2 sequence (whole entry): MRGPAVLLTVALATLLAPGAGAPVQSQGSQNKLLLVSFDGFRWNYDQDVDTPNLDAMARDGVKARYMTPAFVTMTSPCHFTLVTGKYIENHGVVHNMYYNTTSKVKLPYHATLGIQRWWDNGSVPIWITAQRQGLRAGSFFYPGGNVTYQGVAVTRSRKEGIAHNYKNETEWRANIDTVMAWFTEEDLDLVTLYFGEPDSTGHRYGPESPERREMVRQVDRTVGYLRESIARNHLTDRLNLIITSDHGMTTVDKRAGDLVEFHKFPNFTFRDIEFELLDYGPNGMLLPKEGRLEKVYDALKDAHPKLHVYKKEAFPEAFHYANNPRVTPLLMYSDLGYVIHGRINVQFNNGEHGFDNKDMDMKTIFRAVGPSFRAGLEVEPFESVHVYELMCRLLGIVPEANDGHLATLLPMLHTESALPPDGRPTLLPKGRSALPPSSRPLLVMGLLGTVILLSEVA
Kind of experiment: Inhibition of NPP7 expressed in human HEK293 cells at 10 uM. In kind it is cell-based. The gist of the method:
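Enzyme was soluble NPP7 in concentrated (10 kDa cutoff) serum-free conditioned medium from transiently transfected HEK293 cells, making up one-third of the assay volume. Substrate was pNPPC at […] in 50 mM Tris-HCl pH 8.5, 150 mM NaCl, 10 mM taurocholic acid, no EDTA, with inhibitor at 10 µM. A405 was read every 2 min and reported at 1 h, normalized to vehicle after blank subtraction. Mean ± SD of ≥3 wells.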

Experiment [3] addresses T3, Autotaxin (Homo sapiens, UniProt Q13822). Kind of experiment: Noncompetitive inhibition of autotaxin-mediated pNP-TMP hydrolysis by Michaelis-Menten analysis for enzyme-substrate complex. In short, it runs like this:
(§1)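 ATX from ~10-fold concentrated serum-free conditioned medium of MDA-MB-435 cells, used without further manipulation. […] Absorbance at 405 nm read every 2 min gave initial rates. Km came from zero-inhibitor data. Ki (free enzyme) and K'i (enzyme–substrate complex) were fitted by non-linear models, and the mechanism was assigned by the lowest average percent residuals.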

Experiment [4] concerns the target T3, Autotaxin. Kind of experiment: Competitive-type inhibition of autotaxin-mediated FS3 hydrolysis by Michaelis-Menten analysis. The gist of the method:
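ATX from ~10-fold concentrated serum-free conditioned medium of MDA-MB-435 cells. […] Buffer was 50 mM Tris pH 8.0 with salts and 30 µM charcoal-stripped BSA, 37 °C, fluorescence read every 2 min at ex 485/em 528. Initial rates were fitted to inhibition models, and the mechanism was assigned by lowest average percent residuals.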

Experiment [5] addresses T3, Autotaxin.
Experiment [6] has as its target T3, Autotaxin. As to the kind of experiment: Noncompetitive inhibition of autotaxin-mediated pNP-TMP hydrolysis by Michaelis-Menten analysis. The gist of the method: as §1
The target of experiment [7] is T3, Autotaxin. The source holds these as a separate data set.
The target of experiment [8] is T3, Autotaxin. This is another data set of the same source.
Experiment [9] addresses T3, Autotaxin. The source holds these as a separate data set.

Calls of active or inactive are those of the source.

For the compound `CCn1c(SCC(=O)Nc2ccc(C(=O)O)cc2)nc2nc3c(cc2c1=O)CCCC3`, the inhibition result in [1] and in experiment [2] was “inactive” each time.

Regarding `CCn1cc(C(=O)O)c(=O)c2cnc(N3CCN(C(=S)Nc4cc(Cl)cc(Cl)c4)CC3)nc21`, the inhibition result in experiment [1] and in experiment [2] was “inactive” each time. In addition, the Ki at Autotaxin [3] is 6.5 µM; at Autotaxin [4], 1.9 µM; at Autotaxin [6] it was 6.5 µM. Moreover, at Autotaxin [5], the IC50 turned out to be 1.2 µM.

Regarding `CCn1cc(C(=O)O)c(=O)c2cnc(N3CCN(C(=S)NC(=O)C4c5ccccc5Oc5ccccc54)CC3)nc21`, the inhibition entry in experiment [1] and in experiment [2] was “inactive” throughout.

As to `O=C(O)c1cccc(NC(=O)c2ccc3c(c2)C(=O)N(c2ccc(/N=N/c4ccccc4)cc2)C3=O)c1`, the Ki turned out to be 15.1 µM on Autotaxin [7] and 40.3 µM at Autotaxin [9]. The inhibition result in experiment [1] and in [2] was “inactive” throughout. On Autotaxin [8], this compound had an IC50 of 12.8 µM.

On to `O=C(O)c1ccc(Oc2ccc(C(=O)c3ccc4c(c3)C(=O)N(c3cccc5ccccc35)C4=O)cc2)cc1`, for which the Ki was determined as 5.8 µM on Autotaxin [7] and 32.3 µM at Autotaxin [9]. Moreover, the inhibition entry in experiment [1] and in experiment [2] was “inactive” each time. Further, the half-maximal inhibitory concentration (IC50) against Autotaxin [8] and against Autotaxin [5] was 6.8 µM throughout.

Turning to `O=C(O)c1ccc(CN2C(=O)c3ccc(C(=O)c4ccc5c(c4)C(=O)N(Cc4ccc(C(=O)O)cc4)C5=O)cc3C2=O)cc1`, the inhibition entry in [1] and in experiment [2] was “inactive” in each case. This compound also came in with a Ki at Autotaxin [4] of 5 µM. The compound also gave an IC50 at Autotaxin [8] of 12.8 µM.

What is called Ki is a dissociation constant, usually derived from enzyme kinetics or from competition with a known ligand. Higher therefore signals lower affinity. A word on the IC50: it is the midpoint of a concentration-inhibition curve.
